Activity data for five molecules are collected here from ChEMBL document CHEMBL3271980, “Synthesis and some pharmacological properties of oxytocin analogues having L-thiazolidine-4-carboxylic acid in position 7” (1976).

Assay type in all cases: functional
For test [1], the species on record is Rattus norvegicus. Nature of the test: Effect on rat blood pressure relative to bradykinin.
The species named for test [2] is Rattus norvegicus. Nature of the test: Effect on rat uterus activity relative to bradykinin.
A further test concerns Gallus gallus. Nature of the test: Induction of vasodepressor activity in conscious chicken. In short, it runs like this:
(§1)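 Purified analogues assayed for oxytocic, avian vasodepressor and rat pressor activity. Potency was measured against the U.S.P. posterior pituitary reference standard using a four-point assay design.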

Test [3] can be described thus: Induction of oxytocic activity in rat uterus. In short, it runs like this:
as §1

Test [4] is filed under the species Rattus norvegicus. Put plainly: Effect on pressor activity in rat. In short, it runs like this: as §1

As to `N=C(N)NCCC[C@H](NC(=O)[C@H](Cc1ccccc1)NC(=O)[C@@H]1CCCN1C(=O)[C@H](CO)NC(=O)[C@H](Cc1ccccc1)NC(=O)CNC(=O)[C@@H]1CSCN1C(=O)[C@@H]1CCCN1C(=O)[C@@H](N)CCCNC(=N)N)C(=O)O`, the Activity in the test listed under Rattus norvegicus [1] came to 26%; in the test filed under Rattus norvegicus [2] it was 46%.
With `CC[C@H](C)[C@@H]1NC(=O)[C@H](Cc2ccc(O)cc2)NC(=O)[C@@H](N)CSSC[C@@H](C(=O)N2CSC[C@H]2C(=O)N[C@@H](CC(C)C)C(=O)NCC(N)=O)NC(=O)[C@H](CC(N)=O)NC(=O)[C@H](CCC(N)=O)NC1=O`, the Activity with Gallus gallus stood at 720 U/mg; in test [3], 1180 U/mg; in the test listed under Rattus norvegicus [4], 3.46 U/mg.
For `CC[C@H](C)[C@@H]1NC(=O)[C@H](Cc2ccc(O)cc2)NC(=O)CCSSC[C@@H](C(=O)N2CSC[C@H]2C(=O)N[C@@H](CC(C)C)C(=O)NCC(N)=O)NC(=O)[C@H](CC(N)=O)NC(=O)[C@H](CCC(N)=O)NC1=O`, the values for the Activity (in the test with Gallus gallus; in test [3]; in the test filed under Rattus norvegicus [4]) were 2039 U/mg, 1538 U/mg and 1.69 U/mg, respectively.
`CC[C@H](C)[C@@H]1NC(=O)[C@H](Cc2ccc(O)cc2)NC(=O)CCSSC[C@@H](C(=O)N2CCC[C@H]2C(=O)N[C@@H](CC(C)C)C(=O)NCC(N)=O)NC(=O)[C@H](CC(N)=O)NC(=O)[C@H](CCC(N)=O)NC1=O`: the Activity in the test on Gallus gallus is listed as 975 U/mg; in test [3] it was 803 U/mg; in the test listed under Rattus norvegicus [4], 1.44 U/mg.
Consider `CC[C@H](C)[C@@H]1NC(=O)[C@H](Cc2ccc(O)cc2)NC(=O)[C@@H](N)CSSC[C@@H](C(=O)N2CCC[C@H]2C(=O)N[C@@H](CC(C)C)C(=O)NCC(N)=O)NC(=O)[C@H](CC(N)=O)NC(=O)[C@H](CCC(N)=O)NC1=O` [OXYTOCIN], for which the Activity in the test on Gallus gallus turned out to be 507 U/mg; in test [3] it was 546 U/mg; in the test listed under Rattus norvegicus [4], 3.1 U/mg.
